Activity calls are given as the source filed them. No cut-off for these calls is given here. Peptide text beside a SMILES is read from it. * marks the point of attachment. Cbz = O=C(OCc1ccccc1)*; OBn = c1ccc(CO*)cc1; OtBu = CC(C)(C)O*; tBu = CC(C)(C)*
Legend:
[1] = Half life in human plasma; format: ADME, cell-free
[2] = Chemical stability of the compound in CDCl3 after 12 hrs; format: physicochemical
In short: (§1)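 Peptide kept in organic solvent (DMSO, CDCl₃ or MeOH) and watched for decomposition, read at 12 h and at 7 days.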

NALM-6 [3] = assay: Cytotoxicity against human NALM6 cells assessed as cell viability at 50 uM after 24 hrs by MTT assay; format: functional, cell-based
In short: (§2)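 Cells exposed to peptide at a range of concentrations for 24 h, with DMSO as negative control. Tetrazolium (MTS-type) viability reagent added, then 1–2 h at 37 °C. Read-out is OD at 490 nm. Run in triplicate; significance by Student's t-test against untreated and DMSO-treated cells. Peptide stock was 25 mM in DMSO, stored at −20 °C.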

[4] = Chemical stability of the compound in DMSO after 12 hrs; format: physicochemical; in short: as §1
HEL [5] = assay: Cytotoxicity against human HEL cells assessed as cell viability at 50 uM after 24 hrs by MTT assay; format: functional, cell-based; in short: as §2
[6] = Chemical stability of the compound in MeOH after 12 hrs; format: physicochemical; in short: as §1
HL-60 [7] = assay: Cytotoxicity against human HL60 cells assessed as cell viability at 50 uM after 24 hrs by MTT assay; format: functional, cell-based; in short: as §2
HUVEC = assay: Cytotoxicity against human HUVEC cells assessed as cell viability after 24 hrs by MTT assay; format: cell-based; in short: as §2
HEK-293T = assay: Cytotoxicity against human 293T cells assessed as reduction of clonogenicity at 10 uM after 1 to 2 weeks by crystal violet staining; format: cell-based
In short: (§3)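 Clonogenic survival: 1000 cells plated per well, then grown with or without peptide for 1–2 weeks before colonies were scored. Peptide stock was 25 mM in DMSO.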

HL-60 [8] = assay: Cytotoxicity against human HL60 cells assessed as cell viability at 1 to 100 uM after 24 hrs by MTT assay; format: functional, cell-based; in short: as §2
U-251 = assay: Cytotoxicity against human U251 cells assessed as reduction of clonogenicity at 10 uM after 1 to 2 weeks by crystal violet staining; format: functional, cell-based; in short: as §3
[9] = Chemical stability of the compound in CDCl3 after 7 days; format: physicochemical; settings: 168 h; in short: as §1
[10] = Chemical stability of the compound in DMSO after 7 days; format: physicochemical; settings: 168 h; in short: as §1
[11] = Chemical stability of the compound in MeOH after 7 days; format: physicochemical; settings: 168 h; in short: as §1
NALM-6 [12] = assay: Cytotoxicity against human NALM6 cells assessed as cell viability at 1 to 100 uM after 24 hrs by MTT assay; format: functional, cell-based; in short: as §2
HL-60 [13] = assay: Cytotoxicity against human HL60 cells assessed as cell viability after 24 hrs by MTT assay; format: functional, cell-based; in short: as §2
HEL [14] = assay: Cytotoxicity against human HEL cells assessed as cell viability at 1 to 100 uM after 24 hrs by MTT assay; format: functional, cell-based; in short: as §2

Structure (SMILES) | half-life [1] | Stability [2] | inhibition (NALM-6 [3]) | Stability [4] | inhibition (HEL [5]) | Stability [6] | inhibition (HL-60 [7]) | Activity (HUVEC) | Activity (HEK-293T) | Activity (HL-60 [8]) | Activity (U-251) | Stability [9] | Stability [10] | Stability [11] | Activity (NALM-6 [12]) | Activity (HL-60 [13]) | Activity (HEL [14])
CC(=O)N[C@@H](CO)C(=O)N[C@@H](CC(=O)O)C(=O)N[C@@H](CCCCN)C(=O)N1CCC[C@H]1C(=O)O [GORALATIDE] (Ac-SDKP-OH) | 4.5 min | Unstable | inactive | Unstable | inactive | Unstable | inactive | – | – | – | – | – | – | – | – | – | –
CC(=O)N[C@@H](COC(C)(C)C)C(=O)N[C@@H](CC(=O)OC(C)(C)C)C(=O)N[C@@H](CCCCNC(=O)OCc1ccccc1)C(=O)N1CCC[C@H]1C(=O)OCc1ccccc1 (Ac-S(tBu)D(OtBu)K(Cbz)P-OBn) | – | – | – | – | – | – | – | Dose-dependent effect | Toxic | Active | Active | Stable | Stable | Stable | Active | Dose-dependent effect | Active

Reference: ChEMBL document CHEMBL3593217, “Synthesis and bioactivity of a Goralatide analog with antileukemic activity” (Bioorg Med Chem, 2015)
